Test results as given in ChEMBL document CHEMBL2040806, “Synthesis and biological evaluation of analogs of the marine alkaloids granulatimide and isogranulatimide” (Eur J Med Chem, 2012).
pIC50: −log10 of the molar value. Calls of active or inactive are those of the source. The calls are words filed in the database; no cut-off is given here.

Assays:
[1] = tested on: LoVo; assay: Cytotoxicity against human LoVo cells after 72 hrs by MTT assay; type: functional, cell-based
[2] = Cytotoxicity against human OE21 cells after 72 hrs by MTT assay; type: functional, cell-based; details: OE21, 72 h
[3] = Cytotoxicity against human Hs683 cells after 72 hrs by MTT assay; type: functional, cell-based; details: Hs 683, 72 h
[4] = Cytotoxicity against p53-mutant human U373 cells after 72 hrs by MTT assay; type: functional, cell-based, U-373MG ATCC; details: U373 MG
[5] = tested on: A549; assay: Cytostatic activity against human A549 cells after 72 hrs by quantitative videomicroscopic analysis; type: functional, cell-based
[6] = tested on: PC-3; assay: Cytotoxicity against human PC3 cells after 72 hrs by MTT assay; type: functional, cell-based; details: PC-3, 72 h
[7] = tested on: A549; assay: Cytotoxicity against human A549 cells after 72 hrs by MTT assay; type: functional, cell-based; details: A549, 72 h
[8] = tested on: MCF7; assay: Cytotoxicity against human MCF7 cells after 72 hrs by MTT assay; type: functional, cell-based; details: MCF7, 72 h
[9] = tested on: B16-F10; assay: Cytotoxicity against mouse B16F10 cells after 72 hrs by MTT assay; type: functional, cell-based; details: B16-F10, 72 h
[10] = tested on: HCT-116; assay: Cell cycle arrest in p53 double-mutant human HCT116 cells assessed as mitotic index at 300 nM after 24 hrs by flow cytometric analysis; type: functional
Outline: (§1)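 HCT116 p53-/- cells pretreated with etoposide for 1 h, then released into drug-free medium with or without inhibitor for 23 h; nocodazole added to trap cells exiting G2/M. Mitotic cells scored by phospho-histone H3 labeling and DNA content (propidium iodide) by flow cytometry.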

[11] = tested on: HCT-116; assay: Cell cycle arrest in p53 double-mutant human HCT116 cells assessed as mitotic index after 24 hrs by flow cytometric analysis; type: functional; parameters: concentration or dose not given beside the values; outline: as §1
[12] = molecular target: Dual specificity tyrosine-phosphorylation-regulated kinase 1A (Rattus norvegicus, UniProt Q63470); assay: Inhibition of GST-fused rat recombinant DYRK1A expressed in Escherichia coli using Woodtide as substrate and [gamma-33P] after 30 mins by scintillation counting
[13] = molecular target: Cyclin-dependent kinase 5/CDK5 activator 1 (Homo sapiens, UniProt Q00535); assay: Inhibition of human recombinant CDK5/p25; type: protein-complex assay
Outline: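 Human recombinant CDK5/p25 assayed in triplicate in buffer C with 1 mg/ml histone H1 at 30 °C, 15 µM ATP final. Activity as % of uninhibited control after blank subtraction; IC50 from dose-response curves.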

[14] = Inhibition of porcine brain CK1delta/epsilon using CKS peptide as substrate; parameters: species or system Sus scrofa
[15] = molecular target: Dual specificity protein kinase CLK1 (Mus musculus, UniProt P22518); assay: Inhibition of GST-fused mouse recombinant CLK1 expressed in Escherichia coli using RS peptide as substrate
Outline: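 Blanks subtracted, activity as % of uninhibited maximum, DMSO dilution controls, IC50 from dose-response curves.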

[16] = molecular target: Glycogen synthase kinase-3 (Sus scrofa, UniProt B2LUN4+I6LNT8); assay: Inhibition of porcine brain GSK3alpha/beta using GS1 as substrate

Dual specificity protein kinase CLK1, sequence (P22518 whole entry, the tested form may be a part): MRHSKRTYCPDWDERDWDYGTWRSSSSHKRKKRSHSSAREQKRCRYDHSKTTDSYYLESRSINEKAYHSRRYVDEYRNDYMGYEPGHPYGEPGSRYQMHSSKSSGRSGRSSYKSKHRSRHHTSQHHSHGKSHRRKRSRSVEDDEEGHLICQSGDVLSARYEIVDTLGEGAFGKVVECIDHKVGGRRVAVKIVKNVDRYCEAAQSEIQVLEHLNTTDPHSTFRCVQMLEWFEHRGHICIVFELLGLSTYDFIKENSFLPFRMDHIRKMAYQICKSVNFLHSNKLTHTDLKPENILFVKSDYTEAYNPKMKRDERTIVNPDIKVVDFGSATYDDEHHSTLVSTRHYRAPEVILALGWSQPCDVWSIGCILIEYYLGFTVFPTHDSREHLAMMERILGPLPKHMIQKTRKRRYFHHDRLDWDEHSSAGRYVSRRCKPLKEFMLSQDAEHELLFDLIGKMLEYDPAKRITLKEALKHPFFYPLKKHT
Cyclin-dependent kinase 5/CDK5 activator 1, sequence (Q00535 whole entry): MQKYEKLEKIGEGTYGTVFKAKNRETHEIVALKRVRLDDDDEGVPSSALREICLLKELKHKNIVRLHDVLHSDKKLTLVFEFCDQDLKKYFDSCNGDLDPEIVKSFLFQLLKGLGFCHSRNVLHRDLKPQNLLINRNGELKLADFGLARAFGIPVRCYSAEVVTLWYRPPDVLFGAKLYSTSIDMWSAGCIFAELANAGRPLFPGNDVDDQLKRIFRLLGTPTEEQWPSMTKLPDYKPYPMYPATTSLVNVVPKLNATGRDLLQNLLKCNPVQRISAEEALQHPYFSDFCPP
Cyclin-dependent kinase 5/CDK5 activator 1, sequence (Q15078 whole entry, further chain): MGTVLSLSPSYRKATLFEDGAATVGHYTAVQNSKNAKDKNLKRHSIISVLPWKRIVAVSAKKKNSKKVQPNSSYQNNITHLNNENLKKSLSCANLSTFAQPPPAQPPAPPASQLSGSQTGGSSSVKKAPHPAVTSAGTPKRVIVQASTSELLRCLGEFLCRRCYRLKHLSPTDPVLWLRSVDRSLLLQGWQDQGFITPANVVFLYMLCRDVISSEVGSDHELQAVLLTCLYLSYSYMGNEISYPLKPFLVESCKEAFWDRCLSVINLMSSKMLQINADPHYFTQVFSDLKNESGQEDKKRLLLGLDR

Row | Compound | pIC50 [1] | pIC50 [2] | pIC50 [3] | pIC50 [4] | Activity [5] | pIC50 [6] | pIC50 [7] | pIC50 [8] | pIC50 [9] | Activity [10] | Activity [11] | pIC50 [12] | pIC50 [13] | pIC50 [14] | pIC50 [15] | IC50 [16]
1 | COc1ccc2[nH]c(-c3ccc[nH]3)c(C3CC(=O)N(C)C3=O)c2c1 (configuration not stated) | 4.60 | 4.38 | 4.55 | 5.00 | Active | 4.43 | 5.15 | 5.15 | 5.22 | – | – | – | – | – | – | –
2 | COc1ccc2[nH]c3c(c4c(n5cccc35)C(=O)N(C)C4=O)c2c1 | 4.40 | < 4.00 | 4.14 | 4.55 | – | 4.19 | 4.44 | 4.44 | 4.57 | – | – | – | – | – | – | –
3 | Cc1ccc2[nH]c(-n3cccn3)cc2c1 | 4.06 | < 4.00 | < 4.00 | < 4.00 | – | < 4.00 | < 4.00 | < 4.00 | < 4.00 | – | – | – | – | – | – | –
4 | NC(=O)Nc1cc(-c2cccc(F)c2)sc1C(=O)N[C@H]1CCCNC1 [AZD-7762] | – | – | – | – | – | – | – | – | – | 75% | – | – | – | – | – | –
5 | O=C1NC(=O)c2c1c1c3ccccc3[nH]c1n1cncc21 [ISOGRANULATIMIDE] | 4.21 | – | < 4.00 | < 4.00 | – | 4.04 | 4.10 | 4.00 | 4.46 | – | 17.2% | – | – | – | – | –
6 | O=C1NC(=O)C(c2c(-n3cccn3)[nH]c3ccccc23)=C1Br | 4.62 | 4.57 | 4.54 | 4.57 | – | 4.57 | 4.60 | 4.57 | 4.89 | – | – | – | – | – | – | –
7 | COc1ccc2[nH]c(-c3ccc[nH]3)c(C3CC(=O)NC3=O)c2c1 (configuration not stated) | 5.40 | 4.28 | 5.22 | 4.82 | – | 5.22 | 5.40 | 4.72 | 6.22 | – | – | – | – | – | – | –
8 | COc1ccc2[nH]c(-n3cccn3)c(C3=C(Br)C(=O)NC3=O)c2c1 | 4.59 | 4.52 | 4.52 | 4.57 | – | 4.59 | 4.54 | 4.96 | 5.10 | – | – | – | – | – | – | –
9 | COc1ccc2[nH]c(-n3cccn3)cc2c1 | 4.15 | < 4.00 | 4.16 | < 4.00 | – | < 4.00 | < 4.00 | < 4.00 | < 4.00 | – | – | – | – | – | – | –
10 | Cc1ccc2[nH]c3c(c4c(c5ccnn53)C(=O)NC4=O)c2c1 | 5.40 | 5.30 | 4.19 | 4.24 | – | 4.12 | 5.10 | 5.05 | 4.43 | – | 13.9% | < 5.00 | < 5.00 | 5.15 | 5.46 | 0.045 µM
11 | Cc1ccc2[nH]c(-n3cccn3)c(C3=C(Br)C(=O)NC3=O)c2c1 | 4.57 | 4.55 | 4.54 | 4.57 | – | 4.59 | 4.54 | 4.82 | 5.10 | – | 5.5% | – | – | – | – | –
12 | O=C1NC(=O)c2c1c1c3ccccc3[nH]c1n1nccc21 | 6.40 | 5.70 | 5.52 | 6.70 | – | 4.66 | 5.10 | 4.60 | 4.60 | – | 23.9% | 5.68 | 5.40 | 5.49 | 6.52 | 0.49 µM
13 | Cc1ccc2[nH]c3c(c4c(n5cccc35)C(=O)NC4=O)c2c1 | 4.28 | < 4.00 | 4.35 | 4.66 | – | 4.12 | 4.85 | 4.38 | 4.82 | – | – | 5.08 | 5.12 | < 5.00 | 5.82 | 1.7 µM
14 | O=C1NC(=O)c2c1c1[nH]ncc1c1[nH]c3ccccc3c21 | 4.36 | – | 4.03 | < 4.00 | – | < 4.00 | < 4.00 | – | 4.12 | – | – | 5.77 | 6.04 | 5.59 | 6.38 | 0.9 µM
